Results collected from several papers.
Compare with care: the assays were run in different laboratories.

For `CCOC(=O)C1=C(C)N/C(=C/c2cc(C)n(-c3ccc(CN(C)C)cc3)c2C)C1=O`, the half-life was 56 min (metabolic stability; mouse, liver microsomes; 1 µM).
For `Cc1ccc(-c2cc(C(F)(F)F)nn2-c2ccc(S(N)(=O)=O)cc2)cc1`, the concentration was 1500 nM (male Sprague-Dawley rat, plasma; oral, 20 mg/kg, 4 h).
The concentration of `COc1ccc2c(=O)n(C)c(-c3ccccc3)nc2c1` is reported as 20 ng/g (male Sprague-Dawley rat, brain; oral, 30 mg/kg, 2 h, single dose).
`CCc1cc(-c2noc(-c3cc(OC)nc(C4CCCC4)c3)n2)cc(C)c1OC[C@@H](O)CO` gave a concentration of 350 ng/mL (Wistar rat, plasma; oral, 10 mg/kg, 24 h, single dose).
For `CCc1cc(C(=O)NC)c2nccc(N3CCc4c(cc(Cn5ccnc5)cc4-c4cn(C)nc4C(F)(F)F)C3=O)c2c1`, the half-life was 48 min (male Sprague-Dawley rat, plasma; intravenous, 3 mg/kg).
`CCOC(=O)[C@@]12C[C@@H]1[C@@H](n1ccc3c(NC)nc(C#Cc4ccc(Cl)s4)nc31)[C@H](O)[C@@H]2O` has a concentration of 1.88 ng/mL (male Sprague-Dawley rat, plasma; intravenous, 0.5 mg/kg, 4 h).
For `CCOC(=O)C1=C(C)N/C(=C/c2cc(C)n(-c3cccc(C(F)(F)F)c3)c2C)C1=O`, the half-life was 18 min (metabolic stability; mouse, liver microsomes; 1 µM).
With `COC(=O)[C@H](N)CSSC[C@@H](N)C(=O)OC` the half-life was 8.14 min (chemical stability; rat, plasma).
`CCc1cc(OC)c2nccc(N3CCc4c(cc(Cn5ccnc5)cc4-c4cn(C)nc4C(F)(F)F)C3=O)c2c1` gave a C0 of 1150 ng/mL (male Sprague-Dawley rat, plasma; intravenous, 3 mg/kg).
With `Cc1noc(C)c1Cn1cc(N2C(=O)CN(Cc3cccc(O)c3)C2=O)cn1` the concentration was 12.1 ng/mL (male Sprague-Dawley rat, plasma; intravenous, 1 mg/kg, 30 min).
The half-life of `CCOC(=O)C1=C(C)N/C(=C/c2cc(C)n(-c3ccc(S(=O)(=O)C(F)(F)F)cc3)c2C)C1=O` is reported as 30 min (metabolic stability; mouse, liver microsomes; 1 µM).
The concentration of `COc1cccc(-c2n[nH]c(SCc3ccccn3)n2)c1OC` is reported as 4780 ng/mL (female Sprague-Dawley rat, plasma; intravenous, 1 mg/kg, 4.98 min, single dose).
`Cc1noc(C)c1Cn1cc(N2C(=O)N(Cc3cccc(O)c3)C(C)(C)C2=O)cn1` has a concentration of 2.6 ng/mL (male Sprague-Dawley rat, plasma; oral, 100 mg/kg, 30 min, single dose).
